Assay results from the array DNA melting data of Ke et al. (doi:10.1101/2024.01.08.574731).

Columns and labels:
[1] = folding enthalpy; higher = less favourable; fluorescence melt of hairpins on a sequencing array, two-state fit; details: sodium 0.088 M
Summary of the method: (§1)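 With Cy3 and quencher oligos annealed, library hairpins on a sequenced MiSeq flow cell were imaged for Cy3 fluorescence in 50 mM Na-HEPES pH 8.0, 25 mM NaCl, in 2.5 °C steps up to 60 °C. Melting temperature and folding enthalpy were derived from bootstrapped two-state fits of signals normalised to pre-quench Cy3 and to control constructs. Four replicates were combined by inverse variance, with fitted temperatures raised by 9.35 °C to match UV melts.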

[2] = melting temperature; fluorescence melt of hairpins on a sequencing array, two-state fit, raised by 9.35 °C to match UV melts; details: sodium 0.088 M
Summary of the method: as §1

Row | Sequence | folding enthalpy [1] [kcal/mol] | Tm [2] [°C]
1 | GACTCACGAAAGTGCGTC (((.(((....))).))) | -32.8 | 50.6
2 | GACTCAGGAAACCGAGTC (((((.(....).))))) | -29.8 | 46.2
3 | GACTCCCCGAAAGGGGTC (((..(((....)))))) | -7.79 | 31.4
4 | GACTCCCGAAAGGGGGTC (((.(((....))).))) | -33.4 | 63.7
5 | GACTCCGAAAGGACTGTC ((((((....)))..))) | -15.7 | 32.7
6 | GACTCCGAAAGGAGCGTC ((((((....)))..))) | -13.4 | 49.9
7 | GACTCCGAAAGGATAGTC ((((((....)))..))) | -22.5 | 41.5
8 | GACTCCGAAAGGATCGTC ((((((....)))..))) | -23.3 | 42.1
9 | GACTCTACGAAAGTAGTC (((..(((....)))))) | -10.9 | 30.1
10 | GACTCTGGAAACAGGGTC (((.(((....))).))) | -30.7 | 49.4
11 | GACTGACCGAAAGGTGTC (((..(((....)))))) | -16.9 | 41.4
12 | GACTGACGAAAGTCGGTC (((.(((....))).))) | -37.2 | 62
13 | GACTGACGAAAGTCGTC (((.(((....)))))) | -14.2 | 52.6
14 | GACTGCCGAAAGGCCGTC (((.(((....))).))) | -25 | 53.4
15 | GACTGCGAAAGCAAGGTC ((((((....)))..))) | -15.3 | 45.1
16 | GACTGCGAAAGCACGTC ((((((....))).))) | -15.8 | 56.4
17 | GACTGCGGAAACGCAATC ((.((((....)))).)) | -15.4 | 38
18 | GACTGCGGAAACGTGGTC (((..((....))..))) | -32.8 | 46.5
19 | GACTGGCGAAAGCCCGTC (((.(((....))).))) | -18.9 | 49.1
20 | GACTGTGGAAACGTAGTC ((((..(....)..)))) | -17.5 | 34.8
21 | GACTTAGGAAACCAAGTC (((((.(....).))))) | -30.6 | 36
22 | GACTTAGGAAACTAAGCC (.(((((....))))).) | -21.9 | 34.2
23 | GACTTCCGAAAGGATGTC (((.(((....))).))) | -40.7 | 52.8

Row | Sequence | folding enthalpy [1] [kcal/mol] | Tm [2] [°C]
24 | GACTTCGGAAACAAAGTC (((((.(....).))))) | -25.6 | 34
25 | GACTTCGGAAACGGAGTC ((((.((....)).)))) | -39 | 49.4
26 | GACTTGAAAAAGTC (((((....))))) | -26.7 | 44.5
27 | GACTTGCGAAAGCAGGTC (((.(((....))).))) | -34.6 | 60
28 | GACTTGGAAACAAGTC ((((((....)))))) | -38.5 | 54.2
29 | GACTTGGGAAACTGAGTC ((((..(....)..)))) | -32 | 33.5
30 | GACTTTACGAAAGTAGTC (((..(((....)))))) | -12.9 | 33.3
31 | GACTTTCCGAAAGGAGTC (((..(((....)))))) | -13 | 29.6
32 | GACTTTGAAAAAAGTC ((((((....)))))) | -40.6 | 48.6
33 | GACTTTGGAAACAAAGCC (.(((((....))))).) | -22.4 | 39
34 | GAGAAAACGAAAGTTCTC (((..(((....)))))) | -19.4 | 30.8
35 | GAGAAACCGAAAGGTCTC (((..(((....)))))) | -16.8 | 34.1
36 | GAGAAACGAAAGTTGCTC (((.(((....))).))) | -28 | 48.8
37 | GAGAACCCGAAAGGGCTC (((..(((....)))))) | -13.9 | 34.9
38 | GAGAACCGAAAGGTCTC (((.(((....)))))) | -20.6 | 48.1
39 | GAGAACCGAAAGGTGCTC (((.(((....))).))) | -34.3 | 56.5
40 | GAGAACGAAAGTTACTC ((((((....))).))) | -12.4 | 31.1
41 | GAGAACGAAAGTTATCTC ((((((....)))..))) | -26 | 43
42 | GAGAACGAAAGTTCCCTC ((((((....)))..))) | -14 | 38.9
43 | GAGAACGAAAGTTCCTC ((((((....))).))) | -14.2 | 42.7
44 | GAGAAGAAATTCTC (((((....))))) | -9.49 | 28.9
45 | GAGAAGCGAAAGCTACTC (((.(((....))).))) | -28.8 | 49.9
46 | GAGAATCCGAAAGGACTC (((..(((....)))))) | -16 | 27.7

Row | Sequence | folding enthalpy [1] [kcal/mol] | Tm [2] [°C]
47 | GAGACACGAAAGTGACTC (((.(((....))).))) | -36 | 55.6
48 | GAGACAGAAATGTCTC ((((((....)))))) | -34.4 | 52.5
49 | GAGACCCGAAAGGGCCTC (((.(((....))).))) | -28.8 | 58.5
50 | GAGACCGAAAGGTAGCTC ((((((....)))..))) | -18.5 | 39.6
51 | GAGACCGAAAGGTCGCTC ((((((....)))..))) | -14.3 | 69.1
52 | GAGACCGAAAGGTTACTC ((((((....)))..))) | -12.8 | 34.8
53 | GAGACGCGAAAGCGCTC (((.(((....)))))) | -14.3 | 50
54 | GAGACGGGAAACCGTCTC (((((((....))))))) | -28 | 69
55 | GAGACTCCGAAAGGACTC (((..(((....)))))) | -12.8 | 25.6
56 | GAGACTGGAAACAGCCTC (((.(((....))).))) | -23.8 | 43.3
57 | GAGACTGGAAACAGTCTC (((((((....))))))) | -40.3 | 64.8
58 | GAGAGAGCGAAAGCTCTC (((..(((....)))))) | -9.57 | 56.7
59 | GAGAGAGGAAACTCTTTC ((.((((....)))).)) | -20.5 | 29.9
60 | GAGAGCCGAAAGGCCTC (((.(((....)))))) | -15.6 | 55.3
61 | GAGAGCGAAAGCTCCTC ((((((....))).))) | -10.3 | 49
62 | GAGAGCGAAAGCTTACTC ((((((....)))..))) | -12.3 | 30.6
63 | GAGAGCGGAAACACTCTC (((((.(....).))))) | -28.1 | 43
64 | GAGAGCGGAAACGCCCTC (((.(((....))).))) | -16.7 | 47.2
65 | GAGAGCGGAAACGCTTTC ((.((((....)))).)) | -17.3 | 46.4
66 | GAGAGCGGAAACGTTCTC ((((.((....)).)))) | -34.6 | 49.1
67 | GAGAGGCGAAAGCCGCTC (((.(((....))).))) | -18.9 | 66.1
68 | GAGAGGGGAAACTCTCTC (((((.(....).))))) | -26.2 | 49.4
69 | GAGAGTGCGAAAGCACTC (((..(((....)))))) | -7.98 | 64.5

Row | Sequence | folding enthalpy [1] [kcal/mol] | Tm [2] [°C]
70 | GAGAGTGGAAACACCCTC (((.(((....))).))) | -26.8 | 36
71 | GAGAGTGGAAACGCTCTC (((((.(....).))))) | -36.8 | 51.7
72 | GAGATAACGAAAGTTCTC (((..(((....)))))) | -20.8 | 30.7
73 | GAGATACCGAAAGGTCTC (((..(((....)))))) | -15.6 | 34.3
74 | GAGATACGAAAGTAACTC (((.(((....))).))) | -26 | 44.7
75 | GAGATACGAAAGTACTC (((.(((....)))))) | -19.9 | 36.7
76 | GAGATACGAAAGTAGCTC (((.(((....))).))) | -40.8 | 57.5
77 | GAGATCCGAAAGGACTC (((.(((....)))))) | -18.9 | 44.2
78 | GAGATGCGAAAGCACTC (((.(((....)))))) | -19.2 | 48.4
79 | GAGATGGGAAACCATTTC ((.((((....)))).)) | -26.8 | 35
80 | GAGATGGGAAACCGTCTC ((((.((....)).)))) | -38.2 | 49.6
81 | GAGATGGGAAACTATCTC (((((.(....).))))) | -32 | 40.7
82 | GAGCAAGCGAAAGCTCTC (((..(((....)))))) | -11.6 | 35.1
83 | GAGCACGAAAGTGACTC ((((((....))).))) | -19.5 | 47.3
84 | GAGCAGAAATGCTC (((((....))))) | -29.8 | 53.6
85 | GAGCAGGGAAACCTACTC (((.(((....))).))) | -22.1 | 39.5
86 | GAGCATGGAAACATGCCC (.(((((....))))).) | -12.8 | 44
87 | GAGCATGGAAACGTGCTC (((((.(....).))))) | -47.3 | 52.9
88 | GAGCCACGAAAGTGACTC (((.(((....))).))) | -45.2 | 54.5
89 | GAGCCACGAAAGTGCTC (((.(((....)))))) | -19.9 | 54.2
90 | GAGCCAGCGAAAGCTCTC (((..(((....)))))) | -10.3 | 34.8
91 | GAGCCAGGAAACTGGCCC (.(((((....))))).) | -11.3 | 45.8
